Bioassay records (PubChem)
Hits are enriched below; roughly 3.7% of the tested compounds scored in any of these assays.
KCNK3 inh: human KCNK3 channel inhibition, primary screen. O14649. CHO-KCNK3 thallium flux, FluxOR fluorescence; active compounds read low. B-score at 10 µM. hit rate 0.84% among 340,000. AID 602410;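 active = B-score under library mean minus 4 SD, starting fluorescence ratio at most library mean plus 5 SD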;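 note: more negative B-score means stronger inhibition of thallium flux through KCNK3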
Target sequence (O14649 whole entry, looked up): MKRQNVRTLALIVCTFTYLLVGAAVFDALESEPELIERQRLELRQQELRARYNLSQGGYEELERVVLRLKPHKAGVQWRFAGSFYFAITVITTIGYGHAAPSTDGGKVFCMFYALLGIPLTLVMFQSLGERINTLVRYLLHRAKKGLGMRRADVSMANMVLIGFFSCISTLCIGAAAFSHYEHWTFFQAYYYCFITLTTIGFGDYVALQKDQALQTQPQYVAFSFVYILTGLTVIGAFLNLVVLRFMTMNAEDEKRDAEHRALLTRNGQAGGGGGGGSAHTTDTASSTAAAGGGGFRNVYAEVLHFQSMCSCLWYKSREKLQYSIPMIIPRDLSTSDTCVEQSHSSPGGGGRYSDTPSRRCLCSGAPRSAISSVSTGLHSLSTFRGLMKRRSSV
KCNQ1 pot: human KCNQ1 channel potentiation or activation. P51787. CHO-K1 KCNQ1, thallium flux FluxOR fluorescence; active compounds read high. B-score at 10 µM. hit rate 0.35% among 310,000;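 active = fluorescence ratio B-score, a plate-corrected score, at least three library SD, with initial intensity B-score within 5 SD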
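Assay system: stable KCNQ1 CHO-K1 line; medium: assay buffer, equal DMSO in all wells; timing: 90 min dye loading and 20 min compound exposure, both at room temperature; technique: kinetic FluxOR thallium fluorescence, 10-s 1-Hz baseline, 110-s post-stimulus read; read-out basis: B score of baseline-normalized fluorescence ratio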
KCNQ1 block: blocks the human KCNQ1 potassium channel | CHO-K1 KCNQ1, FluxOR thallium flux fluorescence; active compounds read high | B-score at 10 µM | hit rate 1.3% among 310,000;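 active = compounds whose thallium flux B-score, printed positive for inhibition, exceeds three library SD while starting fluorescence stays within three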;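 note: channel opened by potassium depolarization with thallium stimulus after 20 min compound exposure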
KCNK9 block: human KCNK9 channel inhibition; HEK293 KCNK9, FluxOR thallium flux fluorescence; active compounds read low; B-score at 10 µM; hit rate 1.2% among 310,000;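 active = ratio B-score over 3 SD below the library mean, with starting fluorescence within 5 SD of its mean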;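 note: negative B-score means less thallium flux so channel inhibition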
Kir21 inh: Kir2.1 (mouse) channel inhibition; P35561; HEK293-Kir2.1, FluxOR thallium flux fluorescence; active compounds read low; B-score at 10 µM; hit rate 0.85% among 310,000; AID 1672;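 active = fluorescence ratio B-score at or below minus 3 SD of library scores, with starting-brightness B-score within 2 SD, cut at about -4.2 in these data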;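 note: channel flux triggered by added potassium and thallium sulfate stimulus; B-score of peak minus minimum fluorescence over baseline after thallium stimulus; more negative B-score means stronger Kir2.1 block with less thallium influx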
hERG rescue: shields human hERG channel from block by proarrhythmic agents; Q12809; CHO-hERG, FluxOR thallium flux, dofetilide IC70 present; activation (rescue from dofetilide block), less the hit threshold, % at 10 µM; hit rate 0.51% among 310,000;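 active = activation above the mean of controls blocked by dofetilide plus 5 SD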;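 note: thallium influx through hERG after potassium depolarization seen as dye fluorescence rise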
Large screens that a line does not name were inactive.

CCOC(=O)c1n[nH]n2c1nc(=S)c1ccccc12	KCNQ1 pot 34, hERG rescue 23
Cc1c(/C=N/NC(=O)c2ccc(O)cc2)c2ccccn2c1C(=O)c1ccc(F)cc1	none
CCOCCCNc1nc2c(C)cccn2c(=O)c1/C=C1\SC(=S)N(CC(C)C)C1=O	none
CCOC(=O)CSc1nc(=O)n2cc(C)ccc2n1	none
Cc1noc(C)c1COc1ccc(C(=O)OCC(=O)Nc2c(C)n(C)n(-c3ccccc3)c2=O)cc1	none
Cc1c(O)ccc(/C(Cc2ccc3ccccc3n2)=N\N)c1O	KCNK9 block -7.88
C=CCNC(=S)NNc1nc2c(c(=O)[nH]1)C1(CCCCC1)Cc1ccccc1-2	KCNQ1 block 8
COc1cc(CNCc2ccccc2Cl)ccc1OCC(=O)NC1CCCCC1	Kir21 inh -4.7
COc1ccccc1-c1c(C)oc2c(CN3CCN(C)CC3)c(O)ccc2c1=O	none
CCN1CCN(CCOc2cccc(Oc3ccccc3)c2)CC1	Kir21 inh -4.5
CCCc1nnc(NC(=O)CN2CCOCC2)s1	hERG rescue 12
COc1ccc(C[C@H]2CN3C(=NC[C@@H]3Cc3ccccc3)N2C[C@H](C)NC(=O)CCC2CCCCC2)cc1	Kir21 inh -7.3 (no result: KCNK3 inh)
O=c1[nH]c(N/N=C\c2ccc3c(c2)OCO3)nc2ccccc12	none
Cc1cccc(Cn2c(C(=O)OC(C)C)cc3c2ccn3C)c1	KCNQ1 block 6
Cc1ccc(-n2c([O-])nc(-[n+]3ccccc3)c2C=O)cc1	none
Cc1ccc(C)c(N2CCN(CCCNC(=O)Cn3cccc3C(=O)c3ccccc3)CC2)c1	Kir21 inh -5.4
CC(=O)Nc1ccc(NC2=C(Cl)C(=O)c3ccccc3C2=O)cc1	KCNQ1 block 12 (no result: KCNK3 inh)
COc1ccc(NC(=O)Nc2cccc(Cl)c2Cl)c(OC)n1	none
CCOc1cc(CNCCO)cc(Br)c1OCc1ccc(Cl)cc1	Kir21 inh -17.8
COC(=O)c1ccccc1S(=O)(=O)N1CCC(C(=O)OCc2cccc(OC)c2OC)CC1	none
CC(C)(C)c1cc(CCC(=O)NNC(=S)NC(=O)c2ccccc2)cc(C(C)(C)C)c1O	KCNQ1 pot 36
Cc1cccc(NC(=S)N/C(=N/S(=O)(=O)c2ccccc2)c2ccccc2)c1	hERG rescue 5.2
COc1ccc(OC)c(C(=O)N2CCC(n3nccc3NC(=O)CC(C)C)CC2)c1	none
CC(C)=CCc1c2c(c(O)c3c(=O)c4c(oc13)-c1cc(O)c(O)cc1OC4C=C(C)C)C=CC(C)(C)O2 (stereo unspecified)	none (no result: KCNK3 inh)
COCCNC(=O)C(c1ccc(C)cc1)N(C(=O)C(=O)NC1CCCC1)c1ccc2c(c1)OCCO2 (stereo unspecified)	none
CC1(C)Cc2c(C#N)c(SCCO)nc(N3CCOCC3)c2CO1	none
Cc1cc(OC(=O)c2cccc(F)c2)c([N+](=O)[O-])c(=O)[nH]1	none
CCC(=O)Nc1ccccc1C(=O)OCC(=O)c1cccc2ccccc12	KCNK3 inh -11, KCNK9 block -7.3
O=S(=O)(c1ccc(Cl)cc1)c1snnc1-c1ccccc1	Kir21 inh -10
CN(CC(O)CN)CC(O)CN1CCCCC1 (stereo unspecified)	hERG rescue 5.7
COc1ccccc1N1CCN(c2ccc3ccccc3n2)CC1	none
COc1ccc(C[C@H]2CN3C(=NC[C@@H]3Cc3ccc(O)cc3)N2CCNC(=O)c2ccc(C)c(Br)c2)cc1	none
O=S(=O)(Nc1ccc2c(c1)OCO2)c1cccc(Br)c1	none (no result: KCNQ1 pot, KCNQ1 block, KCNK9 block, Kir21 inh, hERG rescue)
CCCNC(=O)c1csc(Nc2cccc3ccccc23)n1	KCNK9 block -8.04
C=CC[C@H]1CC(Cc2ccccc2)=C[C@H](CC=C)N1	Kir21 inh -6.5
O=C(CSc1nnc(SCc2cccc3ccccc23)s1)N/N=C/C=C/c1ccccc1[N+](=O)[O-]	KCNK9 block -7.5
COc1ccc(OC)c(C(c2nnnn2C2CCCC2)N2CCN(c3ccccc3F)CC2)c1 (stereo unspecified)	KCNK9 block -8.9
CC1CCCC(NC(=O)COC(=O)c2ccc3c(c2)OCCO3)C1C (stereo unspecified)	none (no result: KCNQ1 pot, KCNQ1 block, KCNK9 block, Kir21 inh, hERG rescue)
CC(=O)/C(=C/N(C)C)C(=O)Nc1ccc(Cl)cc1Cl	KCNQ1 block 10
Clc1ccc(C2=C3CCCCn4c(-c5ccccc5)c[n+](c43)C2)cc1	KCNQ1 block 7
CC(C)c1cc(NC(=O)c2ccccc2)cc(C(C)C)c1O	none
